Activity calls are given as the source filed them. The calls are words filed in the database; no cut-off is given here.
Key:
[1] = molecular target: T1, Transient receptor potential cation channel subfamily V member 1 (Homo sapiens, UniProt Q8NER1); test: Antagonist activity at human TRPV1 expressed in tetracycline-stimulated HEK293 cells assessed as inhibition of capsaicin-induced intracellular calcium levels by fluorimetric assay relative to control; type: functional, cell-based
[2] = molecular target: T1, Transient receptor potential cation channel subfamily V member 1; test: Antagonist activity at human TRPV1 expressed in tetracycline-stimulated HEK293 cells assessed as inhibition of capsaicin-induced intracellular calcium levels by fluorimetric assay; type: functional, cell-based
[3] = molecular target: T1, Transient receptor potential cation channel subfamily V member 1; test: Agonist activity at human TRPV1 expressed in tetracycline-stimulated HEK293 cells assessed as increase in intracellular calcium levels by fluorimetric assay relative to control; type: functional, cell-based
Outline: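 Tetracycline induction (0.1 µg/mL, 16–24 h) of HEK T-REx hTRPV1 cells, then Fluo-4/AM loading (1 µM, with probenecid 2 mM, 1 h, 37 °C) and a 30 min rest in HEPES buffer pH 7.4. Screening at 100 µM, then full concentration–response for compounds above 50%. Ex 488/em 520 nm, 22–24 °C, triplicate wells.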

[4] = molecular target: T1, Transient receptor potential cation channel subfamily V member 1; test: Agonist activity at human TRPV1 expressed in HEK293 cells assessed as increase in intracellular calcium levels by fluorimetric assay without tetracycline-stimulation; type: functional, cell-based
Outline: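 Non-induced HEK T-REx hTRPV1 cells (no tetracycline) loaded with Fluo-4/AM 1 µM plus probenecid 2 mM for 1 h at 37 °C, then equilibrated 30 min in HEPES buffer pH 7.4. Compounds at 100 µM (10 µM where solubility poor), DMSO ≤0.1%. Fluorescence read at 488/520 nm, 22–24 °C, triplicate wells. Response given as % of 1 µM ionomycin; n = 4–6.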

[5] = molecular target: T1, Transient receptor potential cation channel subfamily V member 1; test: Agonist activity at human TRPV1 expressed in tetracycline-stimulated HEK293 cells assessed as increase in intracellular calcium levels by fluorimetric assay; type: functional, cell-based
[6] = molecular target: T1, Transient receptor potential cation channel subfamily V member 1; test: Displacement of [3H]resiniferatoxin from human TRPV1

T1 sequence (Q8NER1 whole entry): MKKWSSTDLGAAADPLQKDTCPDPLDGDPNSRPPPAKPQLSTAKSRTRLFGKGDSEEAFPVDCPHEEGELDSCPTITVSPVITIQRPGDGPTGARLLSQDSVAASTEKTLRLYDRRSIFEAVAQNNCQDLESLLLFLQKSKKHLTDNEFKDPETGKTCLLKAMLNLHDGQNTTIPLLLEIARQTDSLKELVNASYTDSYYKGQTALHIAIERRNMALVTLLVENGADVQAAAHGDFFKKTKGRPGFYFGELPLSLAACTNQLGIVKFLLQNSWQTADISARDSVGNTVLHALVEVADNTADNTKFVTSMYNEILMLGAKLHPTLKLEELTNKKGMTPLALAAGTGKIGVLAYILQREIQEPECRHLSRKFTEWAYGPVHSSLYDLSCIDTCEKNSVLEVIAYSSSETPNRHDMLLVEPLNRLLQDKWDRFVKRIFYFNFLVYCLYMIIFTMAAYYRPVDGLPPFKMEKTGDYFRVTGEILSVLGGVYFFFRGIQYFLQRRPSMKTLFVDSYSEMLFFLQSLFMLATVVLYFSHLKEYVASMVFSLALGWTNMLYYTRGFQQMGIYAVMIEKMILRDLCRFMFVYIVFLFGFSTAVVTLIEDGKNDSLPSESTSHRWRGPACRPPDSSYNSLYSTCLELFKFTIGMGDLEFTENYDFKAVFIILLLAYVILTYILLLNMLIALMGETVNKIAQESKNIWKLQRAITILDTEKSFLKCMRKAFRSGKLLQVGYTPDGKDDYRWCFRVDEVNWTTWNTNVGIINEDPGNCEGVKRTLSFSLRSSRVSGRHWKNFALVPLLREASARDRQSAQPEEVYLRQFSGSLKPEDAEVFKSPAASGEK

Compound `O=C(/C=C/C=C/c1ccc2c(c1)OCO2)Nc1ccc(Cl)cc1` has an Emax [1] of 94% and an EC50 [2] of 10 nM.
`COc1cc(/C=C/C(=O)N2CCCCC2)ccc1O` showed an Emax [1] of 93% and an EC50 [2] of 2 nM.
Work on `COc1cc(/C=C/C(=O)N2CCSCC2)ccc1O` yielded an Emax [1] of 93% and an EC50 [2] of 2.51 nM.
For `COc1cc(/C=C/C(=O)NCC(C)C)ccc1O`, the Emax [1] was 94% and the EC50 [2] was 6.31 nM.
`COc1cc(/C=C/C(=O)N2CCOCC2)ccc1O` gave an Emax [1] of 92% and an EC50 [2] of 2.51 nM.
For `O=C(/C=C/C=C/c1ccc2c(c1)OCO2)N1CCOCC1`, the Emax [3] was 93%, the Activity [4] was “inactive” and the EC50 [5] was 2510 nM.
For `COc1cc(CNC(=O)CCCC/C=C/C(C)C)ccc1O`, the Emax [3] was 97%.
`Oc1cc2c(cc1O)CN(C(=S)NCCc1ccc(Cl)cc1)CCC2` [CAPSAZEPINE] gave an Emax [1] of 92% and an EC50 [2] of 2510 nM.
In the case of `O=C(/C=C/c1ccc2c(c1)OCO2)N1CCCCC1` [ILEPCIMIDE], the Emax [3] is reported as 66%, the Activity [4] is reported as “inactive” and the EC50 [5] is reported as 20000 nM.
In the case of `O=C(/C=C/CCc1ccc2c(c1)OCO2)N1CCCCC1` [PIPERANINE], the Emax [3] is reported as 88%, the Activity [4] is reported as “inactive” and the EC50 [5] is reported as 3980 nM.
In the case of `O=C(/C=C/C=C/c1ccc2c(c1)OCO2)N1CCCCC1` [PIPERINE], the Emax [3] is reported as 91%, the Activity [6] is reported as “inactive” and the Activity [4] is reported as “inactive”. The EC50 [5] was 3160 nM.
In the case of `CC(C)CNC(=O)/C=C/C=C/c1ccc2c(c1)OCO2` [PIPERLONGUMININE], the Emax [1] is reported as 94% and the EC50 [2] is reported as 6.31 nM.
For `O=C(CCCCc1ccc2c(c1)OCO2)N1CCCCC1` [TETRAHYDROPIPERINE], the Emax [3] was 90%, the Activity [4] was “inactive” and the EC50 [5] was 6310 nM.

From ChEMBL document CHEMBL1158557, “In vitro TRPV1 activity of piperine derived amides” (Bioorg Med Chem, 2010)
